Results collected from several papers.
Lines come from different studies, so protocols differ. ≈ marks a conversion by molar mass, not a printed value.
Organism: Streptococcus pneumoniae
Observed: microbial growth

N=C(N)NN=Cc1ccc(OC/C=C\COc2ccc(C=NNC(=N)N)cc2)cc1 has an MIC of no more than 3 µg/mL (D39; 16 h).
With CN(C)c1cc(NC(=O)CNC(C)(C)C)c(O)c2c1C[C@H]1C[C@H]3[C@H](N(C)C)C(O)=C(C(N)=O)C(=O)[C@@]3(O)C(O)=C1C2=O the MIC was less than 0.06 µg/mL (157E).
With O=c1[nH]cc(F)c(=O)[nH]1 the MIC was 0.125 µg/mL (≈ 0.961 µM) (broth dilution; 24 h).
CN(C)c1ccc(O)c2c1C[C@H]1C[C@H]3[C@H](N(C)C)C(O)=C(C(N)=O)C(=O)[C@@]3(O)C(O)=C1C2=O has an MIC of less than 0.06 µg/mL (157E).
With CN(C)[C@@H]1C(O)=C(C(N)=O)C(=O)[C@@]2(O)C(O)=C3C(=O)c4c(cc5ccc(CN6CC(C#N)C6)cc5c4O)C[C@H]3C[C@@H]12 the MIC was 0.5 µg/mL (≈ 0.895 µM) (broth dilution; ATCC49619).
For O=[N+]([O-])c1ccc(O)c2ncccc12, the MIC was 8 µg/mL (≈ 42.1 µM) (broth dilution; ATCC49619).
The MIC of O=C(O)CN1C(=O)/C(=C/c2c3ccccc3c(-c3ccc(N(c4ccccc4)c4ccccc4)cc3)c3ccccc23)NC1=S is reported as greater than 1000 µg/mL (broth dilution; ATCC49619).
For CN(C)[C@@H]1C(O)=C(C(N)=O)C(=O)[C@@]2(O)C(O)=C3C(=O)c4c(cc5cc(N)ccc5c4O)C[C@H]3C[C@@H]12, the MIC was 1 µg/mL (≈ 2.09 µM) (broth dilution; ATCC49619).
For O=C1NC(=S)S/C1=C\c1ccc(-c2ccc(N(c3ccccc3)c3ccccc3)cc2)cc1, the MIC was 1000 µg/mL (≈ 2150 µM) (broth dilution; ATCC49619).
For COc1cc(Cc2cnc(N)nc2N)cc(OC)c1OC, the MIC was 0.25 µg/mL (≈ 0.861 µM) (broth dilution; 24 h).
O=C1NC(=S)N/C1=C\c1ccc(-c2ccc(N(c3ccccc3)c3ccccc3)cc2)cc1 has an MIC of greater than 1000 µg/mL (broth dilution; ATCC49619).
For C[C@@H](O)[C@H]1C(=O)N2C(C(=O)O)=C(S[C@@H]3CN[C@H](C(=O)N(C)C)C3)[C@H](C)[C@H]12, the MIC was 0.25 µg/mL (≈ 0.652 µM) (broth dilution; ATCC49619).
CN(C)[C@@H]1C(O)=C(C(N)=O)C(=O)[C@@]2(O)C(O)=C3C(=O)c4c(cc5ccc(-c6ccccc6)cc5c4O)C[C@H]3C[C@@H]12 has an MIC of 32 µg/mL (≈ 59.2 µM) (broth dilution; ATCC49619).
With O=C1NC(=S)S/C1=C\c1ccc(-c2ccc(N(c3ccccc3)c3ccccc3)cc2)c2ccccc12 the MIC was 1000 µg/mL (≈ 1940 µM) (broth dilution; ATCC49619).
